Results reported in ChEMBL document CHEMBL1687804, “Comparative efficacies of human simulated exposures of telavancin and vancomycin against methicillin-resistant Staphylococcus aureus with a range of vancomycin MICs in a murine pneumonia model” (Antimicrob Agents Chemother, 2010).
Values after ≈ are worked out from the molar mass of the structure shown. Active and inactive are the calls of the source. No cut-off for these calls is given here.

Tests used:
Staphylococcus aureus [1] = assay: Antibacterial activity against vancomycin-intermediate Staphylococcus aureus isolate 454 (NRS404) by broth microdilution assay; assay type: functional
Method in brief: (§1)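 MIC by broth microdilution using dry-form panels, run in triplicate per isolate; modal MIC reported. Isolates were stored at −80°C in skim milk and subcultured twice on Trypticase soy agar with 5% sheep blood at 35°C before use.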

Staphylococcus aureus [2] = assay: Antibacterial activity against hospital-associated methicillin-resistant Staphylococcus aureus isolate 56 (494) by broth microdilution assay; assay type: functional; method in brief: as §1
Staphylococcus aureus [3] = assay: Antibacterial activity against vancomycin-heteroresistant Staphylococcus aureus isolate 443 by broth microdilution assay; assay type: functional; method in brief: as §1
Staphylococcus aureus [4] = assay: Antibacterial activity against hospital-associated methicillin-resistant Staphylococcus aureus isolate 152 by broth microdilution assay; assay type: functional; method in brief: as §1
Staphylococcus aureus [5] = assay: Antibacterial activity against vancomycin-intermediate Staphylococcus aureus isolate 453 (NRS23) by broth microdilution assay; assay type: functional; method in brief: as §1
Staphylococcus aureus [6] = assay: Antibacterial activity against hospital-associated methicillin-resistant Staphylococcus aureus isolate 360 by broth microdilution assay; assay type: functional; method in brief: as §1
Staphylococcus aureus [7] = assay: Antibacterial activity against vancomycin-heteroresistant Staphylococcus aureus isolate 38 (Mu3) by broth microdilution assay; assay type: functional; method in brief: as §1
Staphylococcus aureus [8] = assay: Antibacterial activity against community-associated methicillin-resistant Staphylococcus aureus isolate 156 by broth microdilution assay; assay type: functional; method in brief: as §1
Staphylococcus aureus [9] = assay: Antibacterial activity against hospital-associated methicillin-resistant Staphylococcus aureus isolate 412 by broth microdilution assay; assay type: functional; method in brief: as §1
Staphylococcus aureus [10] = assay: Antibacterial activity against hospital-associated methicillin-resistant Staphylococcus aureus isolate 336 by broth microdilution assay; assay type: functional; method in brief: as §1
Staphylococcus aureus [11] = assay: Antibacterial activity against community-associated methicillin-resistant Staphylococcus aureus isolate 145 by broth microdilution assay; assay type: functional; method in brief: as §1
Staphylococcus aureus [12] = assay: Antibacterial activity against vancomycin-intermediate Staphylococcus aureus isolate 435 by broth microdilution assay; assay type: functional; method in brief: as §1
Staphylococcus aureus [13] = assay: Antibacterial activity against vancomycin-intermediate Staphylococcus aureus isolate 440 (A6298) by broth microdilution assay; assay type: functional; method in brief: as §1
Staphylococcus aureus [14] = assay: Antibacterial activity against hospital-associated methicillin-resistant Staphylococcus aureus isolate 336 infected in neutropenic BALB/c mouse lung infection model assessed as reduction of CFU at 40 mg/kg, sc administered every 12 hrs measured after 24 hrs; note: unit not given here
Staphylococcus aureus [15] = assay: Antibacterial activity against hospital-associated methicillin-resistant Staphylococcus aureus isolate 412 infected in neutropenic BALB/c mouse lung infection model assessed as reduction of CFU at 40 mg/kg, sc administered every 12 hrs measured after 24 hrs; note: unit not given here
Staphylococcus aureus [16] = assay: Antibacterial activity against community-associated methicillin-resistant Staphylococcus aureus isolate 156 infected in neutropenic BALB/c mouse lung infection model assessed as reduction of CFU at 40 mg/kg, sc administered every 12 hrs measured after 24 hrs; note: unit not given here
Staphylococcus aureus [17] = assay: Antibacterial activity against vancomycin-heteroresistant Staphylococcus aureus isolate 38 (Mu3) infected in neutropenic BALB/c mouse lung infection model assessed as reduction of CFU at 40 mg/kg, sc administered every 12 hrs measured after 24 hrs
Staphylococcus aureus [18] = assay: Antibacterial activity against vancomycin-heteroresistant Staphylococcus aureus isolate 443 infected in neutropenic BALB/c mouse lung infection model assessed as reduction of CFU at 40 mg/kg, sc administered every 12 hrs measured after 48 hrs; note: unit not given here
Staphylococcus aureus [19] = assay: Antibacterial activity against vancomycin-intermediate Staphylococcus aureus isolate 453 (NRS23) infected in neutropenic BALB/c mouse lung infection model assessed as reduction of CFU at 40 mg/kg, sc administered every 12 hrs measured after 48 hrs; note: unit not given here
Staphylococcus aureus [20] = assay: Antibacterial activity against vancomycin-heteroresistant Staphylococcus aureus isolate 443 infected in neutropenic BALB/c mouse lung infection model assessed as reduction of CFU at 40 mg/kg, sc administered every 12 hrs measured after 24 hrs; note: unit not given here
Staphylococcus aureus [21] = assay: Antibacterial activity against vancomycin-intermediate Staphylococcus aureus isolate 440 (A6298) infected in neutropenic BALB/c mouse lung infection model assessed as reduction of CFU at 40 mg/kg, sc administered every 12 hrs measured after 48 hrs
Staphylococcus aureus [22] = assay: Antibacterial activity against vancomycin-intermediate Staphylococcus aureus isolate 435 infected in neutropenic BALB/c mouse lung infection model assessed as reduction of CFU at 40 mg/kg, sc administered every 12 hrs measured after 24 hrs; note: unit not given here
Staphylococcus aureus [23] = assay: Antibacterial activity against community-associated methicillin-resistant Staphylococcus aureus isolate 145 infected in neutropenic BALB/c mouse lung infection model assessed as reduction of CFU at 40 mg/kg, sc administered every 12 hrs measured after 24 hrs; note: unit not given here
Staphylococcus aureus [24] = assay: Antibacterial activity against hospital-associated methicillin-resistant Staphylococcus aureus isolate 360 infected in neutropenic BALB/c mouse lung infection model assessed as reduction of CFU at 40 mg/kg, sc administered every 12 hrs measured after 24 hrs
Staphylococcus aureus [25] = assay: Antibacterial activity against vancomycin-intermediate Staphylococcus aureus isolate 454 (NRS404) infected in neutropenic BALB/c mouse lung infection model assessed as reduction of CFU at 40 mg/kg, sc administered every 12 hrs measured after 48 hrs; note: unit not given here
Staphylococcus aureus [26] = assay: Antibacterial activity against vancomycin-intermediate Staphylococcus aureus isolate 454 (NRS404) infected in neutropenic BALB/c mouse lung infection model assessed as reduction of CFU at 40 mg/kg, sc administered every 12 hrs measured after 24 hrs; note: unit not given here
Staphylococcus aureus [27] = assay: Antibacterial activity against hospital-associated methicillin-resistant Staphylococcus aureus isolate 56 (494) infected in neutropenic BALB/c mouse lung infection model assessed as reduction of CFU at 40 mg/kg, sc administered every 12 hrs measured after 24 hrs; note: unit not given here
Staphylococcus aureus [28] = assay: Antibacterial activity against hospital-associated methicillin-resistant Staphylococcus aureus isolate 336 infected in neutropenic BALB/c mouse lung infection model assessed as reduction of CFU at 40 mg/kg, sc administered every 12 hrs measured after 48 hrs; note: unit not given here
Staphylococcus aureus [29] = assay: Antibacterial activity against hospital-associated methicillin-resistant Staphylococcus aureus isolate 152 infected in neutropenic BALB/c mouse lung infection model assessed as reduction of CFU at 40 mg/kg, sc administered every 12 hrs measured after 24 hrs; note: unit not given here
Staphylococcus aureus [30] = assay: Antibacterial activity against vancomycin-intermediate Staphylococcus aureus isolate 440 (A6298) infected in neutropenic BALB/c mouse lung infection model assessed as reduction of CFU at 40 mg/kg, sc administered every 12 hrs measured after 24 hrs
Staphylococcus aureus [31] = assay: Antibacterial activity against vancomycin-intermediate Staphylococcus aureus isolate 453 (NRS23) infected in neutropenic BALB/c mouse lung infection model assessed as reduction of CFU at 40 mg/kg, sc administered every 12 hrs measured after 24 hrs; note: unit not given here
Staphylococcus aureus [32] = assay: Antibacterial activity against vancomycin-intermediate Staphylococcus aureus isolate 435 infected in neutropenic BALB/c mouse lung infection model assessed as reduction of CFU at 40 mg/kg, sc administered every 12 hrs measured after 48 hrs; note: unit not given here
Staphylococcus aureus [33] = assay: Antibacterial activity against community-associated methicillin-resistant Staphylococcus aureus isolate 145 infected in neutropenic BALB/c mouse lung infection model assessed as reduction of CFU at 40 mg/kg, sc administered every 12 hrs measured after 48 hrs; note: unit not given here

SMILES	MIC (Staphylococcus aureus [1]) [µg/mL]	MIC (Staphylococcus aureus [2]) [µg/mL]	MIC (Staphylococcus aureus [3]) [µg/mL]	MIC (Staphylococcus aureus [4]) [µg/mL]	MIC (Staphylococcus aureus [5]) [µg/mL]	MIC (Staphylococcus aureus [6]) [µg/mL]	MIC (Staphylococcus aureus [7]) [µg/mL]	MIC (Staphylococcus aureus [8]) [µg/mL]	MIC (Staphylococcus aureus [9]) [µg/mL]	MIC (Staphylococcus aureus [10]) [µg/mL]	MIC (Staphylococcus aureus [11]) [µg/mL]	MIC (Staphylococcus aureus [12]) [µg/mL]	MIC (Staphylococcus aureus [13]) [µg/mL]	also measured
CCCCCCCCCC(=O)N[C@@H](Cc1c[nH]c2ccccc12)C(=O)N[C@H](CC(N)=O)C(=O)N[C@@H](CC(=O)O)C(=O)N[C@@H]1C(=O)NCC(=O)N[C@@H](CCCN)C(=O)N[C@@H](CC(=O)O)C(=O)N[C@H](C)C(=O)N[C@@H](CC(=O)O)C(=O)NCC(=O)N[C@H](CO)C(=O)N[C@@H]([C@H](C)CC(=O)O)C(=O)N[C@@H](CC(=O)c2ccccc2N)C(=O)O[C@@H]1C	1 (≈ 0.617 µM)	0.5 (≈ 0.309 µM)	0.5 (≈ 0.309 µM)	0.5 (≈ 0.309 µM)	1 (≈ 0.617 µM)	0.5 (≈ 0.309 µM)	0.5 (≈ 0.309 µM)	0.5 (≈ 0.309 µM)	0.5 (≈ 0.309 µM)	0.5 (≈ 0.309 µM)	0.5 (≈ 0.309 µM)	0.5 (≈ 0.309 µM)	1 (≈ 0.617 µM)	–
O=C(O)c1cn(C2CC2)c2cc(N3CCNCC3)c(F)cc2c1=O [CIPROFLOXACIN]	≥ 16	0.5 (≈ 1.51 µM)	≥ 16	0.5 (≈ 1.51 µM)	≥ 16	≥ 16	≥ 16	≥ 16	≥ 16	≥ 16	8 (≈ 24.1 µM)	≥ 16	≥ 16	–
CCC[C@@H]1C[C@@H](C(=O)N[C@@H]([C@H]2O[C@H](SC)[C@H](O)[C@@H](O)[C@H]2O)[C@H](C)Cl)N(C)C1 [CLINDAMYCIN]	≤ 0.5	0.25 (≈ 0.588 µM)	≥ 8	0.125 (≈ 0.294 µM)	≥ 8	≥ 8	≥ 8	≤ 0.5	≤ 0.5	≥ 8	≥ 8	≤ 0.5	≥ 8	–
CCCCCCCCCCNCCN[C@@]1(C)C[C@H](O[C@H]2[C@H](Oc3c4cc5cc3Oc3ccc(cc3Cl)[C@@H](O)[C@@H](NC(=O)[C@@H](CC(C)C)NC)C(=O)N[C@@H](CC(N)=O)C(=O)N[C@H]5C(=O)N[C@H]3C(=O)N[C@H](C(=O)N[C@H](C(=O)O)c5cc(O)c(CNCP(=O)(O)O)c(O)c5-c5cc3ccc5O)[C@H](O)c3ccc(c(Cl)c3)O4)O[C@H](CO)[C@@H](O)[C@@H]2O)O[C@@H](C)[C@H]1O [TELAVANCIN]	1 (≈ 0.57 µM)	0.5 (≈ 0.285 µM)	0.5 (≈ 0.285 µM)	0.25 (≈ 0.142 µM)	1 (≈ 0.57 µM)	0.5 (≈ 0.285 µM)	0.5 (≈ 0.285 µM)	0.5 (≈ 0.285 µM)	0.5 (≈ 0.285 µM)	0.5 (≈ 0.285 µM)	0.5 (≈ 0.285 µM)	1 (≈ 0.57 µM)	1 (≈ 0.57 µM)	Activity (Staphylococcus aureus [14]): Active; Activity (Staphylococcus aureus [15]): Active; Activity (Staphylococcus aureus [16]): Active; Activity (Staphylococcus aureus [17]): Active; Activity (Staphylococcus aureus [18]): inactive; Activity (Staphylococcus aureus [19]): Active; Activity (Staphylococcus aureus [20]): Active; Activity (Staphylococcus aureus [21]): Active; Activity (Staphylococcus aureus [22]): Active; Activity (Staphylococcus aureus [23]): Active; Activity (Staphylococcus aureus [24]): Active; Activity (Staphylococcus aureus [25]): Active; Activity (Staphylococcus aureus [26]): Active; Activity (Staphylococcus aureus [27]): Active; Activity (Staphylococcus aureus [28]): inactive; Activity (Staphylococcus aureus [29]): Active; Activity (Staphylococcus aureus [30]): Active; Activity (Staphylococcus aureus [31]): Active; Activity (Staphylococcus aureus [32]): inactive; Activity (Staphylococcus aureus [33]): inactive
CN(C)c1cc(NC(=O)CNC(C)(C)C)c(O)c2c1C[C@H]1C[C@H]3[C@H](N(C)C)C(O)=C(C(N)=O)C(=O)[C@@]3(O)C(O)=C1C2=O [TIGECYCLINE]	0.125 (≈ 0.213 µM)	0.5 (≈ 0.854 µM)	0.25 (≈ 0.427 µM)	0.25 (≈ 0.427 µM)	0.125 (≈ 0.213 µM)	0.25 (≈ 0.427 µM)	0.5 (≈ 0.854 µM)	0.125 (≈ 0.213 µM)	0.25 (≈ 0.427 µM)	0.5 (≈ 0.854 µM)	0.25 (≈ 0.427 µM)	0.25 (≈ 0.427 µM)	0.125 (≈ 0.213 µM)	–
